Source: PubChem
Neddyl block – inhibitors of human cullin neddylation. P61081+Q13564. TR-FRET cullin neddylation, biochemical. inhibition, % at 25 µM. 360,000 compounds, 0.58% hits; in the data active means inhibition above about 36%
Pemphigus Ab inh – human desmoglein-3 autoantibody binding inhibition. DSG3-coupled beads, scFv-anti-DSG3-GFP binding, flow cytometry; stronger effect = lower value. 310,000 compounds, 0.48% hits. binding (percent of control), % at 10 µM;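 active means binding more than 3 SD below its plate's average and above zero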;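 further: hits lower antibody fragment binding to DSG3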
Efflux pump mplx – antifungal efflux pump inhibition, Nile Red retention; 330,000 compounds, 0.44% hits; AID 485275; inhibition, % at 10 µM; S. cerevisiae Candida pump triplex;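 active means plate passing quality check with inhibition over a set limit, or well fluorescence over plate mean plus 4 SD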;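 further: Nile Red retained in pooled yeast measured as flow cytometry median fluorescence; 0% = buffer negative control and 100% = Enniatin B positive control; higher means more Nile Red kept so more efflux inhibition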
Arrestin-AP2 inh – inhibitors of human beta-arrestin and AP2 interaction. FITC-arrestin peptide / GST-AP2 beads, flow cytometry; AP2 beta2 appendage carries R879A mutation. 340,000 compounds, 0.31% hits. inhibition, % at 10 µM;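 active means inhibition above a set limit, near 3 SD of compounds lacking own fluorescence, cut at about 54% in these data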;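 further: plate controls were DMSO wells for no effect and 5 µM unlabelled arrestin peptide for full effect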
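System: GST-tagged AP2 beta2-adaptin appendage (R879A) on 4 µm glutathione beads / Reagent: FITC-arrestin peptide, 50 nM / Detection: HyperCyt-sampled flow cytometry, FL1 channel, ex 488/em 535 nm / Timing: 12 min plus 1 h, RT / Buffer or medium: PBS plus Tween 20 (0.05%) and BSA (0.1%)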
Arr-AP2 CP1 – human beta-arrestin and AP2 interaction inhibition, cherry pick | shares compounds with Arrestin-AP2 inh | GST-AP2 beads, FITC arrestin peptide binding, flow cytometry; GST-fused beta2-adaptin appendage, R879A mutant | inhibition, % at 10 µM | 1,300 compounds, 2% hits;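 active means inhibition above a set limit, roughly 3 SD of non-fluorescent compound noise, cut at about 38% in these data; inactive means inhibition at or below that limit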;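 further: loss of bead fluorescence from 50 nM FITC arrestin peptide bound to appendage; 0% = negative control wells and 100% = excess unlabelled arrestin peptide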
Target sequence (P63010 whole entry, looked up, the tested form may be a part, one chain of several): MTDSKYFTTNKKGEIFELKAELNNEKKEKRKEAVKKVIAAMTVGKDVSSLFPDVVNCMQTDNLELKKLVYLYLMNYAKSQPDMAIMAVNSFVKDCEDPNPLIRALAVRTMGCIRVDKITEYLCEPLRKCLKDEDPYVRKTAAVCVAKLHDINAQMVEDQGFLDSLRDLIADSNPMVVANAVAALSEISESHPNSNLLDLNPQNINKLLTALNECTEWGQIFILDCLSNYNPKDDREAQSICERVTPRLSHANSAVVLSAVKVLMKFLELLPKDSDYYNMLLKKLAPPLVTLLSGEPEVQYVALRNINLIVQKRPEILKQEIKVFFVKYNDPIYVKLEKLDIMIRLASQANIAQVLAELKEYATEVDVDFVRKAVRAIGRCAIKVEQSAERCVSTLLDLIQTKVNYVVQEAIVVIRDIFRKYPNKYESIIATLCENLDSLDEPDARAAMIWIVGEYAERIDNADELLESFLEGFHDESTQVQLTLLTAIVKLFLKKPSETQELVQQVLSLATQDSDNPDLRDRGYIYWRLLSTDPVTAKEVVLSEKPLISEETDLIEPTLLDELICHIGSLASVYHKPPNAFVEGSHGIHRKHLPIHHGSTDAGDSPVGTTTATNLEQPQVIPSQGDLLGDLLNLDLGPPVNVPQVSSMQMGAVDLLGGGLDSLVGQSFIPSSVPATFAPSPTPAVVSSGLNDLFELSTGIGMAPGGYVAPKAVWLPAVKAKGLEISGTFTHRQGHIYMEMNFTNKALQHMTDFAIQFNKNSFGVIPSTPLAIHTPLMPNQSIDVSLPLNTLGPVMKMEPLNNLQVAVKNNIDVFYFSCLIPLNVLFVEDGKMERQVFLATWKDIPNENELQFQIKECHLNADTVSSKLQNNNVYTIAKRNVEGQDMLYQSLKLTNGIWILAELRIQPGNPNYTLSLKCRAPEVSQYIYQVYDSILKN
GST-FITC bead – disrupts GST binding to glutathione beads, arrestin-AP2 artifact. shares compounds with Arrestin-AP2 inh. GST-fluorescein binding to GSH beads, fluorescence, counter-screen. inhibition, % at 10 µM. 1,300 compounds, 2% hits. AID 588338;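 active means inhibition above 50%, about 3 SD of the inhibition seen with non-fluorescent compounds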;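 further: fluorescein maleimide labelled GST captured on 4 micron glutathione beads; higher means more loss of bead fluorescence from quenching or blocked binding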
The depositor's hits bear a star; ? = inconclusive; · = not tested or not shown. Hits are enriched below; roughly 1.7% of the tested compounds scored in any of these assays.

SMILES | Neddyl block | Pemphigus Ab inh | Efflux pump mplx | Arrestin-AP2 inh | Arr-AP2 CP1 | GST-FITC bead
C/C(=N\N1C(=O)CSC1=S)c1ccc(Br)cc1 | -7 | 98 | 0 | -7 | · | ·
O=C(Nc1cccc(S(=O)(=O)N2CCOCC2)c1)c1ccc(=O)[nH]c1 | 9 | 102 | 0 | -2 | -7 | 5
COc1ccc(NC(=O)CN(C)C(=O)C(NC(=O)c2ccco2)C(C)C)cc1 (centres undefined) | 7 | 97 | · | 61* | 0 | -2
O=S(=O)(c1cccc(-c2cn3cccnc3n2)c1)N1CCCCCC1 | · | 107 | 0 | 61* | -1 | -4
COc1ccc(-c2nc(CCl)cs2)cc1OC | 30 | 105 | 0 | 54* | -7 | -5
CCOc1ccc(S(=O)(=O)NC2CCCCCC2)cc1 | 0 | 102 | 0 | 57* | -3 | 1
CC12CCC(=O)N1C(C(=O)OCC(=O)Nc1ccc(Cl)c(Cl)c1)CS2 (centres undefined) | 11 | 102 | 0 | -10 | 5 | -5
Nc1nc2n(n1)C(c1ccccc1)CC(c1ccc(F)cc1)N2 (centres undefined) | 9 | 112 | 0 | 5 | · | ·
CCOc1ccc(OCCC(=O)OCC(=O)Nc2cc(S(=O)(=O)N3CCOCC3)ccc2C)cc1 | 4 | 102 | 0 | 13 | · | ·
CCOC(=O)C1=C(COC(=O)COc2ccc(C(=O)CC)cc2)NC(=O)NC1C (centres undefined) | 8 | 97 | 0 | 15 | -14 | -1
O=C(Cn1c(=O)[nH]c2ccccc2c1=O)Nc1ccc2c(c1)OCCO2 | -78 | 129 | 0 | 6 | -2 | -10
Cc1ccc(C(=O)COC(=O)CCN2C(=O)C3C4C=CC(C5CC45)C3C2=O)cc1 (centres undefined) | 4 | · | 0 | 57* | 2 | -1
O=C(Nc1cnc2ccccc2c1)C1COc2ccccc2O1 (centres undefined) | -2 | 99 | 0 | 69* | 4 | 2
O=S(=O)(CCc1nc2ccccc2o1)c1ccc(Cl)c(Cl)c1 | -5 | 95 | 0 | 91* | -10 | -4
O=C(Nc1cccc(S(=O)(=O)N2CCOCC2)c1)c1cc(=O)[nH]c2ccccc12 | 2 | 103 | 0 | 20 | 1 | -1
COc1ccccc1OCc1nnc(SCC(=O)Nc2ccc(N3CCOCC3)cc2)n1C | 3 | 129 | 0 | 22 | · | ·
Cc1nc(NC(=O)C2CC2)sc1C(=O)Nc1ccccc1Cl | -120 | 111 | 0 | -10 | · | ·
CC(Oc1ccc(Br)cc1)C(=O)N1CCC(C(N)=O)CC1 (centres undefined) | -8 | 106 | 0 | 59* | 3 | -2
COc1ccc(NC(=O)CCCC(=O)c2ccccc2)cc1OC | -1 | 92 | 0 | 61* | -7 | -7
COc1ccccc1NC(=O)CC(=O)c1ccccc1 | 0 | 107 | 0 | -6 | 1 | 1
Nc1ccc2c(C(F)(F)F)cc(C(F)(F)F)nc2n1 | · | 102 | 0 | 56* | -3 | -6
Cc1ccc(S(=O)(=O)NNC(=O)c2ccncc2)cc1[N+](=O)[O-] | 3 | 105 | 0 | -16 | · | ·
NS(=O)(=O)c1ccc(CCNS(=O)(=O)c2cccc3nsnc23)cc1 | -37 | · | 0 | 62* | -8 | -5
COc1ccc(N2CCCC2)c(NC(=O)c2ccc(Br)o2)c1 | · | 109 | 0 | 64* | 19 | -6
COc1cc(C(=O)NC2=C(C#N)CCC2)cc(OC)c1OC | 13 | 92 | 0 | 13 | · | ·
SMILES | Neddyl block | Pemphigus Ab inh | Efflux pump mplx | Arrestin-AP2 inh | Arr-AP2 CP1 | GST-FITC bead
CCCCCCCCCCSc1n[nH]c(N)n1 | 13 | 98 | 0 | 2 | · | ·
O=C(Oc1ccccc1F)c1ccc2c(=O)n3c(nc2c1)CCC3 | 2 | 99 | 0 | 57* | 5 | -1
Fc1cccc(Nc2nc(N3CCOCC3)nc(N3CCOCC3)n2)c1 | -3 | 94 | 0 | 32 | · | ·
CC(C)CN(C(=O)c1ccc(S(=O)(=O)N2CCCC2)cc1)C1CCS(=O)(=O)C1 (centres undefined) | -3 | 99 | 0 | 55* | 8 | -8
C[C@H](NS(=O)(=O)OCC(Cl)(Cl)Cl)C1CC1c1ccccc1 (some centres undefined) | -19 | 98 | 0 | 1 | · | ·
Cc1cc(Oc2ccc(=O)n(C)n2)nc(=S)[nH]1 | · | · | 0 | · | · | ·
CCOC(=O)C1=C(COC(=O)COc2cc(C)ccc2C)NC(=O)NC1C (centres undefined) | 7 | 92 | 0 | 4 | -7 | -14
O=C(c1cccc([N+](=O)[O-])c1)N1CCN(c2ccc(N3CCOCC3)nn2)CC1 | -13 | 98 | 0 | -13 | · | ·
CCCN(C(=O)COC(=O)CSc1ccc([N+](=O)[O-])cc1)C1CCS(=O)(=O)C1 (centres undefined) | -44 | · | 0 | 1 | · | ·
CC(=O)Oc1ccccc1-n1c(C)nc(=O)c(-c2ccccc2)c1C | -4 | 109 | 0 | 11 | · | ·
Cc1ccc(N/C=C2/Sc3ccccc3NC2=O)cc1 | 12 | 272 | 0 | 83* | 12 | 22
Cc1ccc(SCC(=O)NC(=O)NC2CCCC2)c(C)c1 | 4 | 114 | · | 64* | -4 | -6
COc1ccc(OC)c(C2C(C(=O)c3ccc(C)o3)=C(O)C(=O)N2c2cc(C)on2)c1 (centres undefined) | -17 | 126 | 0 | 59* | -1 | -5
N=c1c2cn[nH]c2nc(SCC(=O)c2ccc(Br)cc2)n1-c1ccc(Br)cc1 | -98 | 103 | 0 | 74* | -3 | 0
CCn1c(=O)n(CC)c2cc(N3CCCC3)c(NC(=O)c3ccc(C)cc3)cc21 | 28 | · | 0 | 11 | 25 | ·
O=C1NC2(CCCCC2)C(=O)N1CC(=O)N(Cc1ccccc1)c1ccccc1 | -2 | 112 | 0 | 36 | · | ·
Cc1cc(O)ccc1N/C=C/c1onc(C)c1[N+](=O)[O-] | -31 | 84 | 0 | 99* | -2 | 9
COc1ccc(/C=C2\SC(=S)N(CCCC(=O)Nc3cc(C)on3)C2=O)cc1OC | -5 | ? | 1 | 76* | -4 | 5
CCN1C(=O)c2cccc3c(S(=O)(=O)NCc4ccccc4)ccc1c23 | 57* | 108 | 0 | 24 | · | ·
CCN(CC)C(=O)Cn1cc(/C=C(\C#N)C(=O)NC2CC2)c2ccccc21 | -29 | 119 | 0 | 61* | 8 | -6
Cc1cc(OCC(O)CN2C(C)CCCC2C)ccc1C(C)C (centres undefined) | 5 | 97 | 0 | 54* | 1 | -3
Cc1cc(C(=O)CCl)c(C)n1-c1cccc([N+](=O)[O-])c1 | -8 | 104 | 0 | 62* | 9 | 1
CN(C)C(=O)c1ccc(Cc2cn(C)c3ccccc23)nc1 | -7 | · | · | · | · | ·
Cc1cnc(C(=O)OCC(=O)c2cccc3ccccc23)cn1 | -22 | 98 | 0 | -26 | · | ·
